Assay results collected from several papers.
Compare with care: the assays were run in different laboratories.

CC(C)(C)c1ccc(O)c(CN(Cc2cc(C(C)(C)C)ccc2O)C2CCC(NC(N)=O)CC2)c1 (stereo not drawn)  half-life (male C57BL/6 mouse; brain; oral; 10 mg/kg; single dose): 7.36 h
Cc1cc(NC(=O)c2cccc3cc(-c4cccc5[nH]nc(N)c45)ccc23)ccc1F  half-life (male CD-1 mouse; brain; oral; 10 mg/kg): 2.06 h
Cc1ccc(NC(=O)c2ccc(CN3CCN(C)CC3)cc2)cc1Nc1nccc(-c2cncc(-c3oncc3C)c2)n1  half-life (male C57BL/6 mouse; plasma; oral; 100 mg/kg/day): 2.6 h
CNC(=O)[C@H](Cc1c[nH]cn1)NC(=O)CN(CCCc1ccccc1)CC(=O)OC  half-life (male C57BL/6 mouse; plasma; intraperitoneal; 30 mg/kg): 0.117 h
CC[C@H](C)[C@@H]1NC(=O)[C@@](C)(NC(=O)[C@H](CCCNC(=N)N)NC(=O)[C@H](CC(C)C)NC(=O)[C@@H](NC(=O)[C@H](CCC(N)=O)NC(=O)[C@H](CC(C)C)NC(C)=O)[C@@H](C)O)CCCC=CCCC[C@@](C)(C(=O)N[C@@H](CC(C)C)C(=O)N[C@@H](Cc2ccc3ccccc3c2)C(N)=O)NC(=O)[C@H](CCCNC(=N)N)NC(=O)[C@H](CCC(N)=O)NC1=O  half-life (male BALB/c mouse; plasma; intravenous; 10 mg/kg): 2.17 h
CCc1cc(OC)c2nccc(N3CCc4c(cc(Cn5ccnc5)cc4-c4cn(C)nc4C(F)(F)F)C3=O)c2c1  half-life (male CD-1 mouse; plasma; intravenous; 3 mg/kg): 0.9 h
Oc1nc2nonc2cc1Nc1ccc(OC(F)(F)F)cc1C(F)(F)F  half-life (male C57BL/6 mouse; plasma; oral; 10 mg/kg): > 15 h
CCNc1nc2c(c(N3CC(=O)Nc4cc(OC)ccc43)n1)CCC2  half-life (female C57BL/6 mouse; plasma; intravenous; 4 mg/kg; single dose): 0.51 h
C=CC(=O)N1C[C@H](n2c(C#CC3CC3)c(C(=O)N[C@H](C)c3ccccc3)c3c(N)ncnc32)C[C@@H]1C  half-life (male nude mouse; plasma; oral; 6.25 mg/kg; single dose): 2.15 h
Cc1cc(C)cc(NC(=O)c2cnn(-c3ccc(C(C)C)cc3)c2C2CCNCC2)c1  half-life (SCID mouse; plasma; oral; 50 mg/kg; single dose): ~2 h
CCc1cc(C(=O)NC)c2nccc(N3CCc4c(cc(Cn5ccnc5)cc4-c4cn(C)nc4C(F)(F)F)C3=O)c2c1  half-life (male CD-1 mouse; plasma; oral; 50 mg/kg): 1.5 h
CC=Cc1ccc(O)c(OC)c1  half-life (mouse; lung; intranasal; 100 mg/kg): 0.521 h
Cn1cnc2c(F)c(Nc3ccc(Br)cc3Cl)c(C(=O)NOCCO)cc21  half-life (nude mouse; tumour; oral; 10 mg/kg; single dose, tumour-bearing): 3.7 h
Cc1ccc2cncc(N3CCc4c(cc(Cn5ccnc5)cc4-c4cn(C)nc4C(F)(F)F)C3=O)c2c1  half-life (male CD-1 mouse; plasma; intravenous; 3 mg/kg): 1.5 h
COc1ccc(C[C@@H](C(=O)NO)n2cc(CNS(=O)(=O)c3ccc(-c4ccccc4)s3)nn2)cc1  half-life (female CD-1 mouse; plasma; intraperitoneal; 50 mg/kg): 0.5 h
CN1CCC[C@H](CN2c3ccccc3Sc3ccccc32)C1.O=C(O)CCC(=O)O  half-life (mouse; plasma; oral; 64 mg/kg; single dose): 3.36 h
COc1ccc(NC(=O)N2CCCCN3[C@H](CN(C)S(C)(=O)=O)[C@H](c4ccc(C#Cc5ccccc5)cc4)[C@@H]3C2)cc1  half-life (mouse; plasma; intravenous): 5 h
OC[C@H]1O[C@@H](c2ccc(Cl)c(Cc3ccc(O[C@H]4CCOC4)cc3)c2)[C@H](O)[C@@H](O)[C@@H]1O  half-life (CD-1 mouse; plasma; oral; 10 mg/kg): 0.5 h
CNCCN(C)c1cc(C#N)cc(CCc2cc(C)cc(N)n2)c1  half-life (male BALB/c mouse; plasma; intravenous; 2 mg/kg): 1.1 h
O=C(NCCN1CCCC1)c1cc(-c2ccc(CN3CCOCC3)cc2)nc2ccc(F)cc12  half-life (female NMRI mouse; blood; oral; 3 mg/kg): 19 h
[Cl-].c1csc([I+]c2cccs2)c1  half-life (mouse; plasma; intraperitoneal; 6 mg/kg): 0.08 h
NCC1CCN(c2nc(-c3ccncc3)nc3sc4c(c23)CCCC4)CC1  half-life (female CD-1 mouse; plasma; intravenous; 10 mg/kg): 2.8 h
CCc1ccc(Cc2cc([C@@H]3O[C@H](CO)[C@@H](O)[C@H](O)[C@H]3O)cc3c2CCC3)cc1  half-life (male C57BL/6 mouse; plasma; oral; 3 mg/kg): 3.1 h
COc1ccc2nccc(N3CCc4c(cc(Cn5ccnc5)cc4-c4cn(C)nc4C(F)(F)F)C3=O)c2c1  half-life (male CD-1 mouse; plasma; intravenous; 3 mg/kg): 0.7 h
Cc1nc(-c2cnc(NC(C)C)n(C)c2=O)ccc1Oc1ccnc(-c2cnn(C)c2)c1  half-life (female mouse; plasma; oral; 7.5 mg/kg; single dose): 14 h
CC(C)Oc1c(NC(=O)c2ccc(NC(=O)[C@H](CC(N)=O)NC(=O)c3ccc(NC(=O)c4ccc(C#N)cc4)cc3)cc2)ccc(C(=O)Nc2ccc(C(=O)O)cc2)c1O  half-life (male CD-1 mouse; plasma; subcutaneous; 5 mg/kg; single dose): 1.65 h
CCOc1ccc(Cc2cc([C@@H]3O[C@H](CO)[C@@H](O)[C@H](O)[C@H]3O)ccc2Cl)cc1  half-life (male C57BL/6 mouse; plasma; oral; 1 mg/kg): 3.7 h
C=C(C[C@H](N)C(=O)O)C(=O)NCc1ccc(F)cc1  half-life (male CD-1 mouse; plasma; intravenous; 2.5 mg/kg): 0.8 h
NC(=S)NN=Cc1ncccc1N  half-life (female C57BL/6 mouse; plasma; intravenous; 20 mg/kg): 1.08 h
COc1nc(-c2cc(C)c(N[C@@H](C)c3cc(F)cc(F)c3)nn2)ccc1-n1cnc(C)c1  half-life (male CD-1 mouse; plasma; intravenous; 1 mg/kg; single dose): 3.1 h
COc1ccc(C(O)COc2ccc(-c3csc(-c4ccc(OCC(O)c5ccc(OC)c(OC)c5)cc4)n3)cc2)cc1OC (stereo not drawn)  half-life (C57BL/6 mouse; plasma; oral; 75 mg/kg): 4.1 h
CNC(=O)c1cc(OC)cc2c(N3CCc4c(cc(Cn5ccnc5)cc4-c4cn(C)nc4C(F)(F)F)C3=O)ccnc12  half-life (male CD-1 mouse; plasma; oral; 50 mg/kg): 1.1 h
O=C(Nc1ccc(C(F)(F)F)cc1F)N1CCC(Cc2cccc(Oc3ccc(C(F)(F)F)cn3)c2)CC1  half-life (male Swiss mouse; blood; oral; 1 mg/kg): 6 h
